Assay [1] concerns the target T1, Cytosolic phospholipase A2 (Homo sapiens, UniProt P47712).
T1 sequence (P47712 whole entry): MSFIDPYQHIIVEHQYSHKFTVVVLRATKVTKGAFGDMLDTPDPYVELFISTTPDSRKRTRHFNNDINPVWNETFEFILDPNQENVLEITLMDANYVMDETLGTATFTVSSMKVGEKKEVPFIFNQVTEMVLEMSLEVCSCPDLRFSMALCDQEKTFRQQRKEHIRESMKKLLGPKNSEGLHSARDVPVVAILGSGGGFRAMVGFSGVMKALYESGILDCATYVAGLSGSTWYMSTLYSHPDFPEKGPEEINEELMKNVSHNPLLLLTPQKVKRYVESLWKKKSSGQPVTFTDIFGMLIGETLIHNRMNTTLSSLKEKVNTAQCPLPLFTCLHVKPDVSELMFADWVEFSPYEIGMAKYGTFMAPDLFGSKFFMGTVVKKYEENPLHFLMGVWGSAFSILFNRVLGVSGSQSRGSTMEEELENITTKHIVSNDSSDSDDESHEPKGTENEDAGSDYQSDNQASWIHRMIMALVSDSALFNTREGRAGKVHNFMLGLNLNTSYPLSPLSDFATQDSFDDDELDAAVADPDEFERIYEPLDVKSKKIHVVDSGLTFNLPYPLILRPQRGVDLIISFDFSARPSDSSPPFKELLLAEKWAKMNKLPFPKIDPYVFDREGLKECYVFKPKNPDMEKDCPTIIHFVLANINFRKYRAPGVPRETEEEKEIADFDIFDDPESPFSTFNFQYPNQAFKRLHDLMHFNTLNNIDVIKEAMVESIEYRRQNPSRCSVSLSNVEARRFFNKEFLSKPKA
As to the kind of experiment: Inhibition of Human cPLA2 alpha using Enzyme assay(PC/DOG assay).

Assay [2] concerns THP-1. Description: Inhibition of arachidonic acid production from THP-1 cells stimulated with A-23187 using cellular assay. In kind it is functional, cell-based. Particulars: Homo sapiens. The essentials:
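DMSO-differentiated THP-1 cells (1.3% DMSO for 2 days in RPMI 1640/10% FCS), washed with PBS, held in Hanks' saline pH 7.6 plus 0.1% BSA. Preincubated with inhibitor 15 min at 37 °C, then stimulated with 3 µM calcium ionophore A23187 for 20 min at 37 °C. Arachidonic acid release measured; IC50, mean ± SD, n=3 independent determinations.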

Assay [3] concerns THP-1. As to the kind of experiment: Effect of pyrrolidine derivatives on production of eicosanoids from THP-1 cells stimulated with A-23187 using cellular assay on LTC-4. In kind it is functional, cell-based. Particulars: Homo sapiens. The essentials: (§1)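 THP-1 cells grown in RPMI 1640 with 10% FCS, differentiated with 1.3% DMSO for 2 days, PBS-washed, suspended in Hanks' saline pH 7.6 with 0.1% BSA. Inhibitor preincubation 15 min at 37 °C, then 3 µM A23187 for 20 min at 37 °C. Stopped on ice; supernatant LTC4 and PGE2 measured by radio immunoassay and enzyme immunoassay. IC50, mean ± SD of three independent determinations.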

Assay [4] concerns THP-1. As to the kind of experiment: Effect on production of eicosanoids from THP-1 cells stimulated with A-23187 using cellular assay on PGE-2. In kind it is functional, cell-based. Particulars: Homo sapiens. The procedure, abridged: as §1
In assay [5] the test system is THP-1. Description: Effect on production of eicosanoids from THP-1 cells stimulated with A-23187 using cellular assay on PGE-2, LTC-4. In kind it is functional, cell-based. Particulars: Homo sapiens. The essentials: as §1
Assay [6] deals with THP-1. As to the kind of experiment: Effect of pyrrolidine derivatives on production of eicosanoids from THP-1 cells stimulated with A-23187 using cellular assay on PGE-2, LTC-4. In kind it is functional, cell-based. Particulars: Homo sapiens. The procedure, abridged: as §1

With `CC(C)Cc1cccc(Br)c1O[C@@H]1C[C@@H](CNC(=O)c2ccc(/C=C3\SC(=O)NC3=O)cc2)N(C(=O)c2ccccc2C(=O)c2ccc(F)cc2F)C1`, the concentration for half-maximal inhibition (IC50) (in general, the concentration that gives 50% inhibition) in assay [1] was determined as 22 nM; with THP-1 [2] it was 220 nM.
On to `O=C1NC(=O)/C(=C/c2ccc(C(=O)NC[C@@H]3C[C@@H](OCc4ccccc4-c4ccccc4)CN3C(=O)c3ccc(C(=O)c4ccccc4)cc3)cc2)S1`, for which the 50% inhibitory concentration (IC50) was above 10000 nM in assay [1] and 5500 nM in the assay on THP-1 [2].
For `CC(C)CN(Cc1ccccc1-c1ccccc1)[C@@H]1C[C@@H](CNC(=O)/C=C/c2ccc(/C=C3\SC(=O)NC3=O)cc2)N(C(=O)c2ccccc2C(=O)c2ccc(F)cc2)C1`, the IC50 with THP-1 [2] is 52 nM.
Regarding `O=C1NC(=O)/C(=C/c2ccc(C(=O)NC[C@@H]3C[C@@H](OCc4ccccc4-c4ccccc4)CN3C(=O)c3ccccc3C(=O)c3ccc(F)cc3F)cc2)S1`, the IC50 in assay [1] was found to be 49 nM; in the assay on THP-1 [2] it was 230 nM.
The matching figures for `O=C1NC(=S)S/C1=C\c1ccc(C(=O)NC[C@@H]2C[C@@H](SCc3ccccc3-c3ccccc3)CN2C(=O)c2ccccc2C(=O)c2ccc(F)cc2)cc1`: 72 nM and 400 nM.
In the case of `O=C1NC(=O)/C(=C/c2ccc(C(=O)NC[C@@H]3C[C@@H](SCc4ccccc4-c4ccccc4)CN3C(=O)c3ccccc3C(=O)c3ccc(F)cc3)cc2)S1`, the IC50 in the assay on THP-1 [2] was 250 nM.
In the case of `CC(C)Cc1cccc(Br)c1O[C@@H]1C[C@@H](CNC(=O)c2ccc(/C=C3\SC(=O)NC3=O)cc2)N(C(=O)c2ccccc2C(=O)c2ccc(F)cc2)C1`, the half-inhibitory concentration (IC50) in assay [1] stood at 38 nM; in the assay on THP-1 [2], 300 nM.
The matching figures for `O=C1NC(=O)/C(=C/c2ccc(C(=O)NC[C@@H]3C[C@@H](OCc4ccccc4-c4ccccc4)CN3C(=O)c3cccc(C(=O)c4ccccc4)c3)cc2)S1`: above 10000 nM and 5900 nM.
On to `O=C1NC(=O)/C(=C/c2ccc(C(=O)NC[C@@H]3C[C@@H](OCc4ccccc4-c4ccccc4)CN3C(=O)c3ccccc3C(=O)c3ccccc3)cc2)S1`, for which the IC50 in assay [1] turned out to be 165 nM; in the assay on THP-1 [3], 370 nM; in the assay on THP-1 [2], 670 nM; in the assay with THP-1 [4] it was 410 nM.
For the compound `O=C1NC(=O)/C(=C/c2ccc(C(=O)NC[C@@H]3C[C@@H](Oc4ccccc4-c4ccccc4)CN3C(=O)c3ccccc3C(=O)c3ccc(F)cc3)cc2)S1`, the IC50 in the assay with THP-1 [2] stood at 310 nM; in the assay with THP-1 [4] it was 210 nM.
Take `O=C1NC(=S)S/C1=C\c1ccc(C(=O)NC[C@@H]2C[C@@H](OCc3ccccc3-c3ccccc3)CN2C(=O)c2ccccc2C(=O)c2ccc(F)cc2)cc1`: the IC50 in assay [1] amounted to 90 nM; in the assay with THP-1 [2] it was 700 nM.
For `O=C1NC(=S)S/C1=C\c1ccc(C(=O)NC[C@@H]2C[C@@H](Oc3ccccc3-c3ccccc3)CN2C(=O)c2ccccc2C(=O)c2ccc(F)cc2)cc1`, the IC50 in assay [1] came to 83 nM; in the assay on THP-1 [2], 660 nM.
`CC(C)CN(Cc1ccccc1-c1ccccc1)[C@@H]1C[C@@H](CNC(=O)c2ccc(/C=C3\SC(=O)NC3=O)cc2)N(C(=O)c2ccccc2C(=O)c2ccc(F)cc2)C1`: the figures for the concentration for half-maximal inhibition (IC50) (in assay [1]; with THP-1 [2]) were 21 nM and 180 nM, respectively.
`CC(C)CN(Cc1ccccc1-c1ccccc1)[C@@H]1C[C@@H](CNC(=O)/C=C/c2ccc(/C=C3\SC(=O)NC3=O)cc2)N(C(=O)c2ccccc2C(=O)c2ccc(F)cc2F)C1`: the IC50 in the assay with THP-1 [5] stood at 31 nM; in the assay on THP-1 [2] it was 22 nM; in the assay with THP-1 [6], 13 nM.
In the case of `CC(C)CN(Cc1ccccc1-c1ccccc1)[C@@H]1C[C@@H](CNC(=O)c2ccc(/C=C3\SC(=O)NC3=O)cc2)N(C(=O)c2ccccc2C(=O)c2ccc(F)cc2F)C1`, the concentration for half-maximal inhibition (IC50) in assay [1] amounted to 6.2 nM; in the assay with THP-1 [2] it was 47 nM.
As to `CC(C)Cc1cccc(-c2ccccc2C(C)C)c1O[C@@H]1C[C@@H](CNC(=O)c2ccc(/C=C3\SC(=O)NC3=O)cc2)N(C(=O)c2ccccc2C(=O)c2ccc(F)cc2)C1`, the IC50 in assay [1] is 5.3 nM; with THP-1 [2] it was 92 nM.
The matching figures for `CC(C)Cc1cccc(-c2ccccc2C(C)C)c1O[C@@H]1C[C@@H](CNC(=O)c2ccc(/C=C3\SC(=O)NC3=O)cc2)N(C(=O)c2ccccc2C(=O)c2ccc(F)cc2F)C1`: 2.1 nM and 55 nM.
`O=C1NC(=O)/C(=C/c2ccc(C(=O)NC[C@@H]3C[C@@H](OCc4ccccc4-c4ccccc4)CN3C(=O)c3ccccc3C(=O)c3ccc(F)cc3)cc2)S1`: the IC50 is 260 nM with THP-1 [5], 78 nM in assay [1], 320 nM with THP-1 [2] and 260 nM with THP-1 [6].
Regarding `COc1ccc2c(c1)c(CC(=O)O)c(C)n2C(=O)c1ccc(Cl)cc1` [INDOMETHACIN], the 50% inhibitory concentration (IC50) with THP-1 [5] was 3.6 nM; with THP-1 [2], above 10000 nM; in the assay on THP-1 [6] it was above 10000 nM.
